PDI inh = PDI (human) enzyme inhibition. P07237. PDI insulin aggregation turbidity, A650, 90 min. inhibition, % at 10 µM. actives 0.052% (n = 350,000);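 active = mean inhibition across replicates of 30% or more, whatever share of single replicates reach that level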
SIRT5 block = sirtuin-5 (human) deacylase inhibition; Q9NXA8; Purified SirT5, succinyl-peptide AMC, trypsin-coupled fluorescence; inhibition, % at 15 µM; actives 1.1% (n = 330,000); in the data active = inhibition above about 15%
Target sequence (Q9NXA8 whole entry, looked up): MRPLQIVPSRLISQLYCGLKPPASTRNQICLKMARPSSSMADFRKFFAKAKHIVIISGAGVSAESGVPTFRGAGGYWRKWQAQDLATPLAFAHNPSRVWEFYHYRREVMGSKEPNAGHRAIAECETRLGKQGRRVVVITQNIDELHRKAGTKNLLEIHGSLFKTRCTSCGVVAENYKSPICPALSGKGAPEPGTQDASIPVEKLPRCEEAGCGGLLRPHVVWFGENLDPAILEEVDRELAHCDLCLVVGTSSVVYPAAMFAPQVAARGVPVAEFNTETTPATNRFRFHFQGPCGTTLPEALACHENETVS
ERp5 inh = blocks human ERp5 reductase activity on insulin; Q15084; ERp5 insulin aggregation, absorbance 650 nm, 90 min; inhibition, % at 9.99 µM; actives 0.05% (n = 350,000);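 active = mean replicate inhibition above about 25%, with every replicate also reaching it, limit read from the data, passing the limit was not always enough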
S100A4 MyoIIA = S100A4-myosin IIA interaction inhibition. inhibition, % at 10.7 µM. actives 0.14% (n = 360,000). P26447. S100A4/TAMRA-MyoIIA peptide fluorescence polarization;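 active = mean inhibition of at least 70% across replicates, with every replicate also reaching that level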
Target sequence (P26447 whole entry, looked up): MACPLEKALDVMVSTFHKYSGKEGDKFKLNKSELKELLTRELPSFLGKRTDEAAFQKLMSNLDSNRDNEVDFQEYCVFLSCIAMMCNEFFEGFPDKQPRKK
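Material: S100A4 monomer protein / Buffer or medium: 50 mM HEPES pH 7.2, 10 mM CaCl2, 100 mM KCl / Times: 5 min incubation before reading / Benchmarks: neutral control DMSO, positive control TFP / Reagent: labelled myosin peptide probe, 5 nM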
INS-1E GSIS act = primary screen for activators of insulin secretion dependent on glucose, INS-1E cells, GLuc reporter luminescence | INS-1E GLuc reporter insulin secretion, 2-3 h | activation, % at 16.6 µM | actives 0.61% (n = 370,000) | AID 743287;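 active = lowest replicate activation of at least 40%, so every replicate reaches that level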;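 note: 0% = median of neutral control wells and 100% = median of IBMX positive control wells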
An asterisk follows results filed as active; . = no result shown; ! = not confirmed by another sample. Compounds with a hit are over-represented: about 1.5% of the library has one in this group of screens.

SMILES	PDI inh	SIRT5 block	ERp5 inh	S100A4 MyoIIA	INS-1E GSIS act
O=C(c1cccc(F)c1)N1CCCC(C(=O)N2CCCCCC2)C1 (stereo not drawn)	-1.5	27.1*	1.8	-1.2	-2.1
COc1ccc(C)cc1S(=O)(=O)n1ccnc1C	12.1	112.1*	-1.9	0.1	3.0
COc1cccc(C(=O)OCCCN(C)C)c1	-0.2	15.5*	5.9	-6.0	6.6
Cc1cc(Cl)ccc1C(=O)C1CCCN(C(=O)c2n[nH]c3c2CCCC3)C1 (stereo not drawn)	7.5	-0.7	2.4	5.7	-16.4
CC(C)C#Cc1ccc([C@@H]2[C@H](CO)N3C(=O)CN(C(=O)C4CCCCC4)C[C@@H]23)cc1	.	23.9*	3.9	10.2	-13.1
C/C=C/c1ccc([C@@H]2[C@H](CO)N(CC3CC3)C23CN(S(C)(=O)=O)C3)cc1	.	-0.6	-2.1	0.1	0.4
C[C@H]1CN([C@@H](C)CO)C(=O)c2cccc(NC(=O)NC3CCCCC3)c2O[C@@H]1CN(C)C(=O)NC1CCCCC1	.	-6.4	1.9	-0.3	-3.5
CSc1nsc(SCC(=O)Nc2ccc(O)c(C(=O)O)c2)n1	-2.7	-3.5	1.5	-3.8	40.4*
C[C@H](CO)N1C[C@H](C)[C@@H](CN(C)Cc2ccc(C(F)(F)F)cc2)OCCCC[C@H](C)Oc2ccc(NS(=O)(=O)c3cccs3)cc2C1=O	.	20.8*	-1.0	36.9	-13.4
C[C@@H]1CCCCO[C@@H](CN(C)Cc2ccc(C(F)(F)F)cc2)[C@H](C)CN([C@H](C)CO)C(=O)c2cc(NS(=O)(=O)c3ccc(Cl)cc3)ccc2O1	.	16.1*	-0.7	6.5	-19.9
O=C(NCCN1CCN(C(=O)c2cccc(Br)c2)CC1)C(=O)NCc1ccccc1	1.2	-2.0	-17.3	-0.8	7.2
COc1ccc(NC(=S)NNc2ccc(S(=O)(=O)Nc3ccccc3C(=O)O)cc2[N+](=O)[O-])cc1	1.1	16.8*	-2.0	-6.0	-5.2
O=C(Nc1ccc(C(F)(F)F)cc1)N1C[C@@H]2N[C@H](C1)C2c1ccc(-c2ccccc2)cc1 (stereo partly drawn)	.	20.5*!	4.1	10.0	754.7*!
CCOC(=O)Cc1csc(NC(=O)Cc2ccccc2[N+](=O)[O-])n1	8.6	-4.4	1.3	1.0	6.9
CN1c2ccc(-c3ccc(F)cc3)cc2[C@@H]2[C@@H](CCN2C(=O)c2ccncc2)[C@@H]1CO	.	19.0*	-4.8	0.6	-7.9
C/C=C/c1ccc([C@@H]2[C@@H](CN(C)C(=O)c3ccccn3)N(C(C)=O)[C@H]2CO)cc1	.	.	.	.	4.3
O=C(Nc1ccccc1F)N[C@H]1CC[C@@H](CCNC(=O)C2CCCCC2)O[C@@H]1CO	.	2.7	-0.1	16.8	15.2
O=C(NCCN1CCCC(O)C1)c1cc(COc2ccc(F)cc2Cl)on1 (stereo not drawn)	-4.8	24.3*	2.7	0.2	10.4
Cc1cc(C)cc(NC(=O)Cn2nnc(C(=O)NCc3ccc(F)cc3)c2N)c1	-8.5	15.6*	-8.3	0.7	19.9
CCOc1ccc(Nc2oc(-c3cccc(Cl)c3)nc2C#N)cc1	3.4	.	.	.	106.0*
CO[C@@H]1CN(C)C(=O)c2ccc(NS(C)(=O)=O)cc2OC[C@@H](C)N(Cc2ccccn2)C[C@H]1C	.	.	.	.	5.6
COc1ccccc1N(Cc1ccccc1)S(=O)(=O)c1cccc(C(=O)O)c1	0.8	7.2	-0.9	0.8	.
Cc1ccc(S(=O)(=O)N(CC(=O)Nc2ccc(C)cc2C)C(=O)N2CCN(C)CC2)cc1	12.4	1.6	2.4	-0.3	221.3*
Cc1ccc(S(=O)(=O)N(C)C[C@@H]2OCCCC[C@H](C)Oc3ccc(NC(=O)NC4CCCCC4)cc3C(=O)N([C@H](C)CO)C[C@H]2C)cc1	.	15.5*	2.0	0.7	-7.0
CCCC#Cc1ccc2c(c1)O[C@H](CN(C)C(=O)Nc1ccccc1F)[C@@H](C)CN([C@H](C)CO)S2(=O)=O	.	20.7*	1.5	4.2	-22.6
SMILES	PDI inh	SIRT5 block	ERp5 inh	S100A4 MyoIIA	INS-1E GSIS act
O=C(C[C@H]1CC[C@H]2[C@@H](COC[C@@H](O)CN2S(=O)(=O)c2ccc(Cl)cc2)O1)N[C@H]1CCN(Cc2ccccc2)C1	.	-2.4	8.6	0.3	12.2
CCOc1cc(C(=O)OC(C)C(=O)Nc2ccc(S(N)(=O)=O)cc2)ccc1OCC(=O)N1CCOCC1 (stereo not drawn)	0.0	19.4*	-1.6	-0.6	10.4
COc1cccc(NC(=O)c2nc(SC)ncc2Cl)c1	-1.9	-5.9	5.1	-0.2	12.3
CC1=NCCN1CCNC(=O)Nc1ccc(F)cc1	0.5	17.0*	1.1	-3.1	-10.0
O=C1Nc2ccccc2-n2nnnc2C1N1CCN(c2ccccn2)CC1 (stereo not drawn)	.	-2.6	3.7	0.4	101.0*
CCCN1[C@@H]2Cn3c(ccc(C4=CCCCC4)c3=O)[C@H]1[C@@H](C(=O)N1CCOCC1)[C@@H]2CO	.	-9.3	-9.8	10.8	15.7
C[C@@H]1CN([C@H](C)CO)S(=O)(=O)c2ccc(-c3ccc(F)cc3)cc2O[C@@H]1CN(C)CC1CC1	.	-1.6	27.4*	-24.4	12.4
O=C(COc1ccc(-n2ccnc2)cc1)Nc1cccc(F)c1	-0.2	-2.4	1.5	-6.5	39.7
C[C@@H]1CN([C@H](C)CO)C(=O)CCCn2cc(nn2)CO[C@H]1CN(C)Cc1ccc2c(c1)OCCO2	.	.	.	.	20.7
Cc1noc(C)c1S(=O)(=O)Nc1ccc2c(c1)CC(=O)N([C@H](C)CO)C[C@H](C)[C@H](CN(C)Cc1ccncc1)O2	.	19.5*	-0.9	-1.9	9.8
O=C(CC(c1ccco1)S(=O)(=O)c1ccccc1)c1ccccc1 (stereo not drawn)	-3.5	20.3*	-6.8	-5.1	1.6
CN1c2ccc(-c3ccc(F)cc3)cc2[C@@H]2[C@@H](CCN2C(=O)c2ccncc2)[C@H]1CO	.	-4.2	0.3	0.6	13.2
NC(=O)[C@H]1[C@@H]2C(=O)O[C@@H](c3ccccc3)[C@@H](c3ccccc3)N2[C@@H](c2ccccc2OCCO)[C@]12C(=O)Nc1ccc(C#CC3(O)CCCCCC3)cc12	.	16.0*	-4.1	-2.8	.
CN(C)C(=O)[C@H]1[C@H](CO)[C@H]2Cn3c(ccc(C4=CCCCC4)c3=O)[C@H]2N1Cc1ccccn1	.	-7.2	-5.1	9.9	18.8
COc1ccc(C#Cc2cnc3c(c2)C(=O)N([C@H](C)CO)C[C@@H](C)[C@@H](CN(C)CC2CC2)O3)cc1	.	.	.	.	-11.9
O=C(CN1C(=O)c2ccccc2C1=O)N1CCN(c2nnc(-c3ccccc3)c3ccccc23)CC1	-1.9	.	.	.	.
C[C@H](NC(=O)OCc1ccccc1)C(=O)NNC(=O)[C@H](C)NC(=O)OCc1ccccc1	2.0	21.2*	9.3	-2.6	-2.6
Cc1cccc(C(=O)Nc2nnc(-c3ccc(C(C)(C)C)cc3)s2)c1	-1.7	.	.	.	.
C[C@@H]1CN([C@H](C)CO)C(=O)Cc2cc(NC(=O)NC3CCCCC3)ccc2O[C@H]1CN(C)S(=O)(=O)c1ccc(F)cc1	.	-1.1	-3.2	-6.7	7.1
O=C(c1ccncc1)N1CC2(C1)[C@H](c1ccccc1)[C@H](CO)N2CC1CCCC1	.	2.6	3.4	3.0	-12.0
CCCCOc1ccc(/C=C/C(=O)OCC(=O)N2CC(=O)Nc3ccccc32)cc1OCC	2.2	17.0*	-3.9	15.0	0.8
CCNC(=O)C[C@H]1C=C[C@H](NC(=O)C2CC2)[C@H](CO)O1	.	3.2	4.6	3.0	7.9
